Screening data: PubChem, Johns Hopkins Ion Channel Center
Only some compounds are listed: those with a hit (about 2.3% of all), similar ones and a draw of the others.
TRPC6 inh: mouse TRPC6 channel inhibitors, primary screen, cell-based, HEK293, membrane potential dye. Short transient receptor potential channel 6 (Mus musculus), Q61143. ACh-evoked depolarization; hits give low values. B-score at 10 µM. 310,000 compounds, 1.1% hits;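 active = B-score under library mean minus 3 SD, initial fluorescence not abnormally high, positive integrated signal ratio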;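 also: B-score derived from integrated fluorescence ratio over the kinetic read; more negative B-score means stronger inhibition of depolarization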
Target sequence (Q61143 whole entry, looked up): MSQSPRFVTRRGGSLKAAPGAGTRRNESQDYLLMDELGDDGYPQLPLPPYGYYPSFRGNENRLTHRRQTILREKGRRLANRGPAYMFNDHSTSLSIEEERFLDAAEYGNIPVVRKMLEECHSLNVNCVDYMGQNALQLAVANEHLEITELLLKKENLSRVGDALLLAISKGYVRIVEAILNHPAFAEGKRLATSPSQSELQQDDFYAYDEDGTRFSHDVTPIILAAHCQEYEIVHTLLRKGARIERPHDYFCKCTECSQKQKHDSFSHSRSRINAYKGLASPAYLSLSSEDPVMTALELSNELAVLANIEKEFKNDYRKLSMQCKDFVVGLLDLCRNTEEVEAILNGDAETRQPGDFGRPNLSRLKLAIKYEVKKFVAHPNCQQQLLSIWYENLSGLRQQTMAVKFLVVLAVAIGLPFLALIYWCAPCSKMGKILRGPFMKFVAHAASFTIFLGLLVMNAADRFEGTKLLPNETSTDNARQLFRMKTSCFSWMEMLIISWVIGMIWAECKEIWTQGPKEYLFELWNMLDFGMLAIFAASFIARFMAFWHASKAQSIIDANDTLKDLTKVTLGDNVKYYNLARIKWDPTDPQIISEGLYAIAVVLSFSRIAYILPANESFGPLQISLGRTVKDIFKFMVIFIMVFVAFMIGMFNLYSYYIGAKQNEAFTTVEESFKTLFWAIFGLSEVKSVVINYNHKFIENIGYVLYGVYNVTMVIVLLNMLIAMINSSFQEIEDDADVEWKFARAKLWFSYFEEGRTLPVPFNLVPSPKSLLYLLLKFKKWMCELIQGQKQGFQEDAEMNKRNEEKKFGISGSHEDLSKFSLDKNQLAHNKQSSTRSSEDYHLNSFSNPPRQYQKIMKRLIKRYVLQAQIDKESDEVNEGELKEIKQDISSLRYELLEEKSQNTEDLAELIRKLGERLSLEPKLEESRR
TRPC4 potent: positive allosteric modulators of TRPC4, primary screen, cell-based, mouse TRPC4beta, HEK293 mu-opioid, Fluo-4 calcium. DAMGO EC20, Fluo-4 Ca2+ flux; hits give high values. B-score at 10 µM. 310,000 compounds, 0.42% hits. AID 2227, 2009;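 active = B-score of calcium response area above 5 SD of library B-scores, with initial fluorescence ratio within 5 SD of library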;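 also: B-score of integrated fluorescence ratio over time as area under calcium response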
TRPC6 activator: mouse TRPC6 channel activators, primary screen, cell-based, HEK293, membrane potential dye; HEK293-TRPC6 membrane potential dye fluorescence; hits give high values; 310,000 compounds, 0.13% hits; B-score at 10 µM; Short transient receptor potential channel 6 (Mus musculus), Q61143;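 active = B-score of the integrated fluorescence ratio above library mean plus 3 SD, and starting fluorescence ratio within library mean plus 5 SD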;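 also: higher score means more depolarization so channel activation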
TRPC4 agonist: activators of mouse TRPC4 channel, primary screen, Fluo4 calcium, HEK293 TRPC4beta/mu-opioid cells; AID 2237, 2010; B-score at 10 µM; 310,000 compounds, 0.49% hits; Short transient receptor potential channel 4 (Mus musculus), Q9QUQ5; Fluo4 calcium fluorescence; hits give high values;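 active = B-score above 5 SD of library B-scores, and initial fluorescence ratio not above library mean plus 5 SD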;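 also: positive B-score marks a calcium rise read as TRPC4 activation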
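Technique: kinetic Fluo4 calcium fluorescence; Test system: TRPC4beta and mu-opioid receptor HEK293 stable cells; Measure: B-scored integrated calcium fluorescence ratio; Benchmarks: low control buffer alone, high control maximal DAMGO; Schedule: 45 min room-temperature Fluo4 loading, 110 s read.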
TRPC4 inh: inhibitors of mouse TRPC4 channel, primary screen, Fluo4 calcium, HEK293 TRPC4beta/mu-opioid cells; Short transient receptor potential channel 4 (Mus musculus), Q9QUQ5; DAMGO-evoked Fluo4 calcium flux; hits give low values; B-score at 10 µM; 300,000 compounds, 0.39% hits; AID 2247, 2010;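 active = B-score over 3 SD under the library average, no early fluorescence shift, positive overall ratio signal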
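Assay system: HEK293 cells with stable TRPC4beta plus mu-opioid receptor expression. Dosing: single dose. Measured by: Fluo4 Ca2+ flux fluorescence. Also added: DAMGO in two steps, submaximal then maximal. Read-out: B score from integrated Fluo4 fluorescence ratio.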
TRPC4 spec 2: second check of whether TRPC6 inhibitors also affect mouse TRPC4 | shares compounds with TRPC6 inh | 920 compounds, 42% hits | AID 2776 | HEK293 TRPC4/MOR, membrane potential dye fluorescence; channel activated by saturating DAMGO dose | inhibition, % at 10 µM;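 active = compounds whose fluorescence signal differed from control wells by over 3 SD, either direction, in both duplicate plates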
TRPC4 spec: mouse TRPC4 modulation by TRPC6 hits, confirmation, selectivity assay for TRPC6 inhibitor project, cell-based, HEK293 TRPC4/mu-opioid, membrane potential dye | activity change, negative = inhibition, % at 10 µM | AID 2777, 2010 | 920 compounds, 61% hits | shares compounds with TRPC6 inh | membrane potential fluorescence;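 active = rise or fall in signal beyond 3 SD of buffer-only wells in both replicate plates, either sign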;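 also: integrated kinetic ratio of fluorescence range over baseline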
HEK293 MPD ctr 2-1: nonspecific membrane potential effects, parental HEK293, confirmation, counter-screen for TRPC6 inhibitor project, cell-based, second counter screen | shares compounds with TRPC6 inh | signal change vs control, % at 10 µM | parental HEK293 membrane potential dye fluorescence; maximal acetylcholine challenge after compound addition | 920 compounds, 31% hits;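 active = membrane potential signal moving either way by over 3 SD of the maximum-effect control, in both duplicate plates, meaning non-specific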
HEK293 MPD ctr-1: membrane potential modulation in parental HEK293, confirmation, counter-screen for TRPC6 inhibitor project, cell-based; shares compounds with TRPC6 inh; parental HEK293 membrane potential dye fluorescence; membrane potential signal change, % at 10 µM; 920 compounds, 60% hits;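 active = membrane potential signal shifting up or down by more than 3 SD of buffer-only wells, on both duplicate plates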
HEK293 MPD ctr-2: parental HEK293 membrane potential modulation, confirmation, counter-screen for TRPC6 modulator project, cell-based | shares compounds with TRPC6 inh | membrane potential dye fluorescence | membrane potential signal change, % at 10 µM | 2,400 compounds, 51% hits | AID 488924, 2010;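 active = membrane potential signal moves up or down beyond 5 SD from buffer-only wells, on both duplicate plates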
HEK293 MPD ctr 2-2: second counter-screen for TRPC6 modulators: effect in parental HEK293 cells | AID 488926 | membrane potential dye fluorescence; after compound, maximal acetylcholine stimulation | inhibition, % at 10 µM | shares compounds with TRPC6 inh | 2,400 compounds, 14% hits;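 active = membrane potential signal drops by more than 5 SD from the mean control signal, in both duplicate plates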;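 also: plate controls were acetylcholine ECmax control wells for no effect and buffer only wells for full effect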
TRPC4 ctr mod: TRPC4 modulation by TRPC6 hit compounds, confirmation, selectivity assay for TRPC6 modulator project, cell-based, HEK293 TRPC4/mu-opioid, membrane potential dye, mouse. membrane potential fluorescence. 2,400 compounds, 69% hits. shares compounds with TRPC6 inh. percent change from control (negative = decrease, positive = increase), % at 10 µM;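 active = membrane potential signal moved up or down beyond 5 SD of buffer control wells, in both duplicate plates, actives on both sides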;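 also: plate controls were assay buffer wells for no effect and DAMGO maximal-effect wells for full effect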
TRPC4 ctr inh 2: second check of whether TRPC6 modulators also affect mouse TRPC4. shares compounds with TRPC6 inh. HEK293 TRPC4/mu-opioid, membrane potential dye fluorescence; stimulated with maximal-effect DAMGO. inhibition, % at 10 µM. 2,400 compounds, 55% hits. AID 488928;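 active = drop in membrane potential signal beyond 5 SD of the control wells in both duplicate plates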;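 also: TRPC4 counter screen for TRPC6 hits run under conditions tuned for TRPC6 not TRPC4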
TRPC6 inh conf: mouse TRPC6 channel inhibitors, confirmation, HEK293 cells, membrane potential dye, duplicate; shares compounds with TRPC6 inh; 3,300 compounds, 43% hits; ACh-evoked depolarization; AID 488960, 2010; inhibition, % at 10 µM;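 active = fluorescence ratio falls more than 5 SD below the full-stimulation control mean, in both duplicate runs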;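 also: integrated fluorescence ratio of peak minus minimum over baseline after agonist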
TRPC6 act conf: mouse TRPC6 channel activators, confirmation, HEK293 cells, membrane potential dye, duplicate; shares compounds with TRPC6 inh; HEK293-TRPC6 membrane potential dye fluorescence, FDSS; activation, % at 10 µM; 2,800 compounds, 11% hits; AID 488961, 2010;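 active = ratio signal rise beyond 5 SD above unstimulated control wells' mean, seen in both duplicate runs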;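 also: plate controls were buffer EC0 wells for no effect and acetylcholine ECmax response for full effect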
Starred values were filed as active, the others as inactive; i = inactive; nt = no result given; + = active, no number.

SMILES	TRPC6 inh	TRPC4 potent	TRPC6 activator	TRPC4 agonist	TRPC4 inh	HEK293 MPD ctr-2	HEK293 MPD ctr 2-2	TRPC4 ctr mod	TRPC4 ctr inh 2	TRPC6 inh conf	TRPC6 act conf	others
CC(C)CNS(=O)(=O)c1ccc(S(=O)(=O)N2CCN(C3CCCC3)CC2)cc1	i	i	i	i	i	nt	nt	nt	nt	nt	nt
CCC(C)n1c(=N)c(C#N)cc2c(=O)n3cc(C)ccc3nc21 (stereo not given)	-6.89*	i	i	i	i	i	i	i	i	i	i
COc1cc(/C=N/NC(=O)CNC(=O)c2ccccc2)ccc1OC(=O)c1cccs1	-7.57*	i	13.2*	i	i	i	i	i	i	i	81.5%*
O=C(C=C1NCCN1)c1ccccc1	i	i	i	i	i	nt	nt	nt	nt	nt	nt
O=C(C1COc2ccccc2O1)N1CCN(c2nc3c(F)cc(F)cc3s2)CC1 (stereo not given)	-8.54*	i	i	i	i	nt	nt	nt	nt	i	i	TRPC4 spec 2=i;TRPC4 spec=i;HEK293 MPD ctr 2-1=i;HEK293 MPD ctr-1=i
CC(C)(C)C(=O)Nc1sc(-c2ccccc2)cc1C(=O)O	i	i	i	i	i	nt	nt	nt	nt	nt	nt
O=C(CN1CCN(C(c2ccccc2)c2ccccc2)CC1)NCc1ccccc1	-5.49*	i	i	i	i	i	i	i	i	i	i
COc1cccc(C(=O)NCc2ccco2)c1OC	i	i	i	i	i	nt	nt	nt	nt	nt	nt
COc1ccc2nc(C)c3c(c2c1)OC(C)C3 (stereo not given)	-7.45*	i	i	i	i	nt	nt	nt	nt	i	i	TRPC4 spec 2=i;TRPC4 spec=-16.9%*;HEK293 MPD ctr 2-1=18.0%*;HEK293 MPD ctr-1=-236.5%*
O=C(c1ccc([N+](=O)[O-])cc1)N(Cc1ccc(Br)cc1)N1C(=O)CCCC1=O	-9.84*	i	16.4*	45*	i	457.5%*	186.5%*	38.0%*	33.5%*	68.5%*	100.5%*
COc1cccc(C2=NCCc3cc4c(cc32)OCO4)c1OC	i	i	i	i	i	nt	nt	nt	nt	nt	nt
Cc1ccc(-c2nc(C(=O)NCCCN3CCOCC3)cc3c2[nH]c2ccccc23)cc1	-6.63*	i	i	i	i	nt	nt	nt	nt	i	i	TRPC4 spec 2=57.5%*;TRPC4 spec=-16.5%*;HEK293 MPD ctr 2-1=i;HEK293 MPD ctr-1=-165.5%*
Clc1c(-c2ccccc2)nnn1-c1ccccc1	i	i	i	i	i	nt	nt	nt	nt	nt	nt
Cc1c(C)n(Cc2ccccc2)c2ncnc(NN)c12	i	i	i	i	i	nt	nt	nt	nt	nt	nt
N#Cc1cc(-c2ccccc2)nc(N2CCNCC2)n1	-6.44*	i	i	78*	i	i	i	i	68.0%*	65.0%*	i
Cc1cc(C)c2nc(C)cc(Nc3ccc(C(=O)N4CCOCC4)cc3)c2c1	-6.92*	i	i	i	i	nt	nt	nt	nt	70.3%*	i	TRPC4 spec 2=i;TRPC4 spec=-16.4%*;HEK293 MPD ctr 2-1=i;HEK293 MPD ctr-1=-271.5%*
Cc1csc(CN(C)C(=O)CC2C(=O)NCCN2Cc2ccc(F)cc2Cl)n1 (stereo not given)	i	i	i	i	i	nt	nt	nt	nt	nt	nt
CCC(C(=O)NC1CCCCC1)n1c(SCc2ccccc2F)nc2ccncc21 (stereo not given)	-5.23*	i	i	i	i	i	i	i	i	i	i
O=[N+]([O-])c1ccc(S(=O)(=O)N2CCN(C3CCN(Cc4ccccc4)CC3)CC2)cc1	-5.87*	i	i	i	i	i	i	i	37.5%*	i	i
CS(=O)(=O)Nc1cccc(C2=NN(C(=O)c3cccc([N+](=O)[O-])c3)C(c3cccs3)C2)c1 (stereo not given)	i	i	i	i	i	nt	nt	nt	nt	nt	nt
CC(/C=N/n1c(-c2n[nH]c3c2CCC3)n[nH]c1=S)=C\c1ccco1	-8.44*	i	i	i	i	nt	nt	nt	nt	69.5%*	i	TRPC4 spec 2=i;TRPC4 spec=i;HEK293 MPD ctr 2-1=-11.0%*;HEK293 MPD ctr-1=i
O=C(COc1ccc(Cl)cc1)NCc1ccccc1	i	i	i	i	i	nt	nt	nt	nt	nt	nt
Cc1nc(C(=O)O)sc1C1(C)CC(c2cccc([N+](=O)[O-])c2)=NO1 (stereo not given)	i	i	i	i	i	nt	nt	nt	nt	nt	nt
Cc1c(C)n(Cc2ccccc2)c2ncnc(NCCN(C)C)c12	-7.09*	i	i	i	i	nt	nt	nt	nt	i	i	TRPC4 spec 2=i;TRPC4 spec=-16.6%*;HEK293 MPD ctr 2-1=i;HEK293 MPD ctr-1=-277.0%*
Cc1ccc(NC(=O)CSc2nc3ccccc3c(=O)n2CCCC(=O)N2CCCC2)cc1	i	i	i	i	i	nt	nt	nt	nt	nt	nt
